Assay results published in ChEMBL document CHEMBL5724801, “EUbOPEN Chemogenomics Library - Multiplex” (2024).
Values joined by “and” are separate entries in the source; they are usually repeats but may differ in a detail not shown here. Equal values may be shown once.

Columns and labels:
U2OS = experiment: Multiplex assay against U2OS; format: toxicity, cell-based; details: human
Method in brief: (§1)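 Live cells were stained at seeding with Hoechst33342, BioTracker Green Microtubule Cytoskeleton Dye, MitoTracker Red and Annexin V Alexa Fluor 680. Following compound addition, they were imaged on a CQ1 microscope at 37°C and 5% CO2 and gated by CellPathfinder machine learning into Hoechst high-intensity objects or normal cells, with normal cells split into healthy, pyknosed or fragmented nuclei and pyknosed cells into mitotic or apoptotic. Tubulin, mitochondrial-mass and membrane-permeability phenotypes are per cents of healthy-nucleus cells.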

HEK-293T = experiment: Multiplex assay against HEK293T; format: toxicity, cell-based; details: human; method in brief: as §1
[1] = 24 h, 10 µM, compound concentration 10 uM
[2] = 48 h, 1 µM, compound concentration 1 uM
[3] = 48 h, 10 µM, compound concentration 10 uM
[4] = 12 h, 1 µM, compound concentration 1 uM
[5] = 12 h, 10 µM, compound concentration 10 uM
[6] = 24 h, 1 µM, compound concentration 1 uM

SMILES: C=CCN1C[C@H](C(=O)N(CCCN(C)C)C(=O)NCC)C[C@@H]2c3cccc4[nH]cc(c34)C[C@H]21 [CABERGOLINE]
- Population Apoptotic (%) (U2OS; [1]): 65% and 88%
- Population Fragmented Nuclei (%) (U2OS; [1]): 33% and 14%
- Population Healthy Nuclei (%) (U2OS; [1]): 54% and 75%
- Population Hoechst High Intensity Objects (%) (U2OS; [1]): 3% and 2%
- Population Membrane Permeable-Phenotype (%) (U2OS; [1]): 10% and 13%
- Population Mitochondria Different-Phenotype (%) (U2OS; [1]): 5% and 12%
- Population Normal (%) (U2OS; [1]): 96% and 97%
- Population Pyknosed Nuclei (%) (U2OS; [1]): 11% and 10%
- Population Tubulin-Different-Phenotype (%) (U2OS; [1]): 4% and 10%
- Total Cell Count (U2OS; [1]): 228 and 165
- Population Apoptotic (%) (U2OS; [2]): 88% and 93%
- Population Fragmented Nuclei (%) (U2OS; [2]): 13%
- Population Healthy Nuclei (%) (U2OS; [2]): 77% and 73%
- Population Hoechst High Intensity Objects (%) (U2OS; [2]): 2% and 3%
- Population Membrane Permeable-Phenotype (%) (U2OS; [2]): 5% and 4%
- Population Mitochondria Different-Phenotype (%) (U2OS; [2]): 1% and 4%
- Population Mitotic Cells (%) (U2OS; [2]): 11% and 6%
- Population Normal (%) (U2OS; [2]): 97% and 96%
- Population Pyknosed Nuclei (%) (U2OS; [2]): 8% and 13%
- Population Tubulin-Different-Phenotype (%) (U2OS; [2]): 3%
- Total Cell Count (U2OS; [2]): 405 and 221
- Population Apoptotic (%) (U2OS; [3]): 86% and 87%
- Population Fragmented Nuclei (%) (U2OS; [3]): 30% and 13%
- Population Healthy Nuclei (%) (U2OS; [3]): 57% and 66%
- Population Hoechst High Intensity Objects (%) (U2OS; [3]): 3% and 4%
- Population Membrane Permeable-Phenotype (%) (U2OS; [3]): 7% and 9%
- Population Mitochondria Different-Phenotype (%) (U2OS; [3]): 1% and 9%
- Population Mitotic Cells (%) (U2OS; [3]): 13% and 12%
- Population Normal (%) (U2OS; [3]): 96% and 95%
- Population Pyknosed Nuclei (%) (U2OS; [3]): 12% and 20%
- Population Tubulin-Different-Phenotype (%) (U2OS; [3]): 3% and 5%
- Total Cell Count (U2OS; [3]): 303 and 206
- Population Apoptotic (%) (HEK-293T; [4]): 36% and 37%
- Population Fragmented Nuclei (%) (HEK-293T; [4]): 4% and 5%
- Population Healthy Nuclei (%) (HEK-293T; [4]): 76% and 79%
- Population Hoechst High Intensity Objects (%) (HEK-293T; [4]): 8%
- Population Membrane Permeable-Phenotype (%) (HEK-293T; [4]): 0%
- Population Mitochondria Different-Phenotype (%) (HEK-293T; [4]): 51% and 68%
- Population Mitotic Cells (%) (HEK-293T; [4]): 63% and 62%
- Population Normal (%) (HEK-293T; [4]): 91%
- Population Pyknosed Nuclei (%) (HEK-293T; [4]): 18% and 14%
- Population Tubulin-Different-Phenotype (%) (HEK-293T; [4]): 41% and 24%
- Total Cell Count (HEK-293T; [4]): 370 and 322
- Population Apoptotic (%) (HEK-293T; [5]): 53% and 60%
- Population Fragmented Nuclei (%) (HEK-293T; [5]): 8% and 6%
- Population Healthy Nuclei (%) (HEK-293T; [5]): 76% and 78%
- Population Hoechst High Intensity Objects (%) (HEK-293T; [5]): 12% and 8%
- Population Membrane Permeable-Phenotype (%) (HEK-293T; [5]): 0%
- Population Mitochondria Different-Phenotype (%) (HEK-293T; [5]): 65% and 81%
- Population Mitotic Cells (%) (HEK-293T; [5]): 46% and 40%
- Population Normal (%) (HEK-293T; [5]): 87% and 91%
- Population Pyknosed Nuclei (%) (HEK-293T; [5]): 14%
- Population Tubulin-Different-Phenotype (%) (HEK-293T; [5]): 54% and 55%
- Total Cell Count (HEK-293T; [5]): 438 and 371
- Population Apoptotic (%) (HEK-293T; [6]): 43% and 40%
- Population Fragmented Nuclei (%) (HEK-293T; [6]): 9% and 6%
- Population Healthy Nuclei (%) (HEK-293T; [6]): 80% and 83%
- Population Hoechst High Intensity Objects (%) (HEK-293T; [6]): 4% and 6%
- Population Membrane Permeable-Phenotype (%) (HEK-293T; [6]): 1% and 0%
- Population Mitochondria Different-Phenotype (%) (HEK-293T; [6]): 29% and 46%
- Population Mitotic Cells (%) (HEK-293T; [6]): 56% and 59%
- Population Normal (%) (HEK-293T; [6]): 95% and 93%
- Population Pyknosed Nuclei (%) (HEK-293T; [6]): 10% and 9%
- Population Tubulin-Different-Phenotype (%) (HEK-293T; [6]): 20% and 19%
- Total Cell Count (HEK-293T; [6]): 512 and 406
- Population Apoptotic (%) (HEK-293T; [1]): 37% and 42%
- Population Fragmented Nuclei (%) (HEK-293T; [1]): 10%
- Population Healthy Nuclei (%) (HEK-293T; [1]): 77% and 79%
- Population Hoechst High Intensity Objects (%) (HEK-293T; [1]): 8% and 12%
- Population Membrane Permeable-Phenotype (%) (HEK-293T; [1]): 0%
- Population Mitochondria Different-Phenotype (%) (HEK-293T; [1]): 51% and 64%
- Population Mitotic Cells (%) (HEK-293T; [1]): 62% and 57%
- Population Normal (%) (HEK-293T; [1]): 91% and 87%
- Population Pyknosed Nuclei (%) (HEK-293T; [1]): 11% and 9%
- Population Tubulin-Different-Phenotype (%) (HEK-293T; [1]): 48% and 43%
- Total Cell Count (HEK-293T; [1]): 556 and 425
- Population Apoptotic (%) (HEK-293T; [2]): 13% and 35%
- Population Fragmented Nuclei (%) (HEK-293T; [2]): 12% and 11%
- Population Healthy Nuclei (%) (HEK-293T; [2]): 80% and 81%
- Population Hoechst High Intensity Objects (%) (HEK-293T; [2]): 4% and 3%
- Population Membrane Permeable-Phenotype (%) (HEK-293T; [2]): 1%
- Population Mitochondria Different-Phenotype (%) (HEK-293T; [2]): 21% and 23%
- Population Mitotic Cells (%) (HEK-293T; [2]): 86% and 65%
- Population Normal (%) (HEK-293T; [2]): 95% and 96%
- Population Pyknosed Nuclei (%) (HEK-293T; [2]): 7% and 6%
- Population Tubulin-Different-Phenotype (%) (HEK-293T; [2]): 16% and 10%
- Total Cell Count (HEK-293T; [2]): 763 and 633
- Population Apoptotic (%) (HEK-293T; [3]): 26% and 43%
- Population Fragmented Nuclei (%) (HEK-293T; [3]): 13% and 10%
- Population Healthy Nuclei (%) (HEK-293T; [3]): 76% and 82%
- Population Hoechst High Intensity Objects (%) (HEK-293T; [3]): 5% and 6%
- Population Membrane Permeable-Phenotype (%) (HEK-293T; [3]): 0%
- Population Mitochondria Different-Phenotype (%) (HEK-293T; [3]): 35% and 32%
- Population Mitotic Cells (%) (HEK-293T; [3]): 73% and 56%
- Population Normal (%) (HEK-293T; [3]): 94% and 93%
- Population Pyknosed Nuclei (%) (HEK-293T; [3]): 9% and 6%
- Population Tubulin-Different-Phenotype (%) (HEK-293T; [3]): 25% and 20%
- Total Cell Count (HEK-293T; [3]): 786 and 676
